Reference: ChEMBL document CHEMBL3792308, “Synthesis and Evaluation of 2,6-Modified Purine 2'-C-Methyl Ribonucleosides as Inhibitors of HCV Replication” (ACS Med Chem Lett, 2016)

How the values were obtained:
Hepatitis C virus = assay: Antiviral activity against HCV infected in HuH7 Clone B cells assessed as inhibition of viral replication after 5 days by RT-PCR method; assay type: functional, organism-based, Hepacivirus hominis; conditions: 120 h
In short: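 Huh7 cells carrying a subgenomic HCV replicon; HCV RNA extracted and amplified to measure replication inhibition. Tested up to 10 μM, and EC50 and EC90 are reported.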

[1] = Cytotoxicity against human PBMC after 6 days by trypan blue exclusion assay; assay type: cell-based; conditions: PBMC (peripheral blood mononuclear cells)
[2] = Cytotoxicity against human CEM cells after 6 days by trypan blue exclusion assay; assay type: cell-based; conditions: CEM (CCRF-CEM) cells
[3] = Cytotoxicity against African green monkey Vero cells after 3 days by hemocytometry; assay type: cell-based; conditions: chlorocebus sabaeus
[4] = Cytotoxicity against human HuH7 cells infected with HCV assessed as reduction in cellular rRNA level after 96 hrs by qRT-PCR analysis; assay type: cell-based, Huh-7
In short: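 Huh7 toxicity was read in the same wells as the replicon assay, by extracting and amplifying cellular rRNA alongside HCV RNA.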

[5] = Drug metabolism in human HuH7 cells assessed as nucleoside triphosphate derivative formation at 50 uM after 4 hrs by LC-MS/MS analysis; assay type: ADME, cell-based; conditions: huh-7, 4 h
In short: (§1)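 Huh7 cells incubated with 50 μM compound for 4 h at 37 °C, then washed with phosphate-buffered saline. Intracellular metabolites extracted with 70% ice-cold methanol in water and identified by LC–MS/MS, with nucleoside mono-, di- and triphosphate levels quantified.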

[6] = Drug metabolism in human HuH7 cells assessed as nucleoside monophosphate derivative formation at 50 uM after 4 hrs by LC-MS/MS analysis; assay type: ADME, cell-based; conditions: huh-7, 4 h; in short: as §1
[7] = Drug metabolism in human HuH7 cells assessed as nucleoside diphosphate derivative formation at 50 uM after 4 hrs by LC-MS/MS analysis; assay type: ADME, cell-based; conditions: huh-7, 4 h; in short: as §1

Compound | EC50 (Hepatitis C virus) | EC90 (Hepatitis C virus) | CC50 at 144 h [1] | CC50 at 144 h [2] | CC50 at 72 h [3] | CC50 at 96 h [4] | Drug metabolism [5] | Drug metabolism [6] | Drug metabolism [7]
CCOP(=O)(OCC)c1nc(N)nc2c1ncn2[C@@H]1O[C@H](CO)[C@@H](O)[C@@]1(C)O | > 10 µM | > 10 µM | > 100 µM | > 100 µM | > 100 µM | > 10 µM | – | – | –
CCOC(=O)[C@H](C)NP(=O)(OC[C@H]1O[C@@H](n2cnc3c(OC)nc(OC)nc32)[C@](C)(O)[C@@H]1O)Oc1ccccc1 (stereo partly drawn) | > 10 µM | > 10 µM | > 100 µM | > 100 µM | > 100 µM | > 10 µM | – | – | –
C[C@@]1(O)[C@H](O)[C@@H](CO)O[C@H]1n1cnc2c(N)nc(N=[N+]=[N-])nc21 | > 10 µM | > 10 µM | > 100 µM | > 100 µM | > 100 µM | > 10 µM | – | – | –
C[C@@]1(O)[C@H](O)[C@@H](CO)O[C@H]1n1cnc2c(N)nc(ONC(=O)OCc3ccccc3)nc21 | > 10 µM | > 10 µM | > 100 µM | > 100 µM | > 100 µM | > 10 µM | – | – | –
CCOC(=O)[C@H](C)NP(=O)(OC[C@H]1O[C@@H](n2cnc3c(NOC)nc(N)nc32)[C@](C)(O)[C@@H]1O)Oc1ccccc1 (stereo partly drawn) | 0.3 µM | 1 µM | > 100 µM | 32 µM | > 100 µM | > 10 µM | – | – | –
CCOC(=O)[C@H](C)NP(=O)(OC[C@H]1O[C@@H](n2cnc3c(P(=O)(OCC)OCC)nc(N)nc32)[C@](C)(O)[C@@H]1O)Oc1ccccc1 (stereo partly drawn) | > 10 µM | > 10 µM | > 100 µM | > 100 µM | > 100 µM | > 10 µM | – | – | –
CCOC(=O)[C@H](C)NP(=O)(OC[C@H]1O[C@@H](n2cnc3c(N)nc(NOC)nc32)[C@](C)(O)[C@@H]1O)Oc1ccccc1 (stereo partly drawn) | > 10 µM | > 10 µM | > 100 µM | > 100 µM | 18 µM | > 10 µM | – | – | –
C=C(OCC)c1nc(N)nc2c1ncn2[C@@H]1O[C@H](CO)[C@@H](O)[C@@]1(C)O | > 10 µM | > 10 µM | > 100 µM | > 100 µM | > 100 µM | > 10 µM | – | – | –
COc1nc(OC)c2ncn([C@@H]3O[C@H](CO)[C@@H](O)[C@@]3(C)O)c2n1 | > 10 µM | > 10 µM | > 100 µM | > 100 µM | > 100 µM | > 10 µM | – | – | –
CCOC(=O)[C@H](C)NP(=O)(OC[C@H]1O[C@@H](n2cnc3c(OC)nc(O)nc32)[C@](C)(O)[C@@H]1O)Oc1ccccc1 (stereo partly drawn) | > 10 µM | > 10 µM | > 100 µM | > 100 µM | > 100 µM | > 10 µM | – | – | –
COc1nc(ONC(=O)OCc2ccccc2)nc2c1ncn2[C@@H]1O[C@H](CO)[C@@H](O)[C@@]1(C)O | > 10 µM | > 10 µM | > 100 µM | > 100 µM | > 100 µM | > 10 µM | – | – | –
COc1nc(N)c2ncn([C@@H]3O[C@H](CO)[C@@H](O)[C@@]3(C)O)c2n1 | > 10 µM | > 10 µM | > 100 µM | > 100 µM | > 100 µM | > 10 µM | – | – | –
CONc1nc(N)nc2c1ncn2[C@@H]1O[C@H](CO)[C@@H](O)[C@@]1(C)O | > 10 µM | > 10 µM | > 100 µM | > 100 µM | > 100 µM | > 10 µM | – | – | –
C[C@@]1(O)[C@H](O)[C@@H](CO)O[C@H]1n1cnc2c(N)nc(O)nc21 | > 10 µM | > 10 µM | > 100 µM | > 100 µM | > 100 µM | > 10 µM | – | – | –
COc1nc(N)nc2c1ncn2[C@@H]1O[C@H](COP(=O)(N[C@@H](C)C(=O)OCC(C)(C)C)Oc2cccc3ccccc23)[C@@H](O)[C@@]1(C)O (stereo partly drawn) [BMS-986094] | 0.02 µM | 0.04 µM | 4.5 µM | 8 µM | 14 µM | 0.8 µM | – | – | –
C[C@@]1(O)[C@H](O)[C@@H](CO)O[C@H]1n1cnc2c(N=[N+]=[N-])nc(N)nc21 | > 10 µM | > 10 µM | > 100 µM | > 100 µM | > 100 µM | > 10 µM | – | – | –
CCOC(=O)[C@H](C)NP(=O)(OC[C@H]1O[C@@H](n2cnc3c(N)nc(O)nc32)[C@](C)(O)[C@@H]1O)Oc1ccccc1 (stereo partly drawn) | > 10 µM | > 10 µM | > 100 µM | > 100 µM | > 100 µM | > 10 µM | – | – | –
CCOC(=O)[C@H](C)NP(=O)(OC[C@H]1O[C@@H](n2cnc3c(N)nc(N=[N+]=[N-])nc32)[C@](C)(O)[C@@H]1O)Oc1ccccc1 (stereo partly drawn) | 2.3 µM | 3 µM | > 100 µM | > 100 µM | > 100 µM | > 10 µM | metabolite_detected | metabolite_detected | metabolite_detected
C[C@@]1(O)[C@H](O)[C@@H](CO)O[C@H]1n1cnc2c(N)nc(Cl)nc21 | > 10 µM | > 10 µM | > 100 µM | > 100 µM | > 100 µM | > 10 µM | – | – | –
CONc1nc(N)c2ncn([C@@H]3O[C@H](CO)[C@@H](O)[C@@]3(C)O)c2n1 | > 10 µM | > 10 µM | > 100 µM | > 100 µM | > 100 µM | > 10 µM | – | – | –

More lines, main results first:

EC50 (Hepatitis C virus) | EC90 (Hepatitis C virus) | Compound | CC50 at 144 h [1] | CC50 at 144 h [2] | CC50 at 72 h [3] | CC50 at 96 h [4] | Drug metabolism [5] | Drug metabolism [6] | Drug metabolism [7]
> 10 µM | > 10 µM | C=C(OCC)c1nc(N)nc2c1ncn2[C@@H]1O[C@H](COP(=O)(N[C@@H](C)C(=O)OCC)Oc2ccccc2)[C@@H](O)[C@@]1(C)O (stereo partly drawn) | > 100 µM | > 100 µM | > 100 µM | > 10 µM | – | – | –
> 10 µM | > 10 µM | COc1nc(O)nc2c1ncn2[C@@H]1O[C@H](CO)[C@@H](O)[C@@]1(C)O | > 100 µM | > 100 µM | > 100 µM | > 10 µM | – | – | –
4.8 µM | 10 µM | CCOC(=O)[C@H](C)NP(=O)(OC[C@H]1O[C@@H](n2cnc3c(N)nc(ONC(=O)OCc4ccccc4)nc32)[C@](C)(O)[C@@H]1O)Oc1ccccc1 (stereo partly drawn) | > 100 µM | > 100 µM | > 100 µM | > 33 µM | – | – | –
1 µM | 2.8 µM | CCOC(=O)[C@H](C)NP(=O)(OC[C@H]1O[C@@H](n2cnc3c(N)nc(OC)nc32)[C@](C)(O)[C@@H]1O)Oc1ccccc1 (stereo partly drawn) | > 100 µM | > 100 µM | > 100 µM | > 10 µM | metabolite_detected | metabolite_detected | metabolite_detected
> 10 µM | > 10 µM | COc1nc(Cl)nc2c1ncn2[C@@H]1O[C@H](CO)[C@@H](O)[C@@]1(C)O | > 100 µM | > 100 µM | > 100 µM | > 10 µM | – | – | –
2.4 µM | 8 µM | C[C@@]1(O)[C@H](O)[C@@H](CO)O[C@H]1n1cnc2c(ONC(=O)OCc3ccccc3)nc(N)nc21 | > 100 µM | > 100 µM | > 100 µM | > 10 µM | – | – | –
6.3 µM | 9.9 µM | CCOC(=O)[C@H](C)NP(=O)(OC[C@H]1O[C@@H](n2cnc3c(OC)nc(Cl)nc32)[C@](C)(O)[C@@H]1O)Oc1ccccc1 (stereo partly drawn) | > 100 µM | > 100 µM | > 100 µM | > 10 µM | – | – | –
0.3 µM | 0.9 µM | CC(C)(CO)C(=O)SCCOP(=O)(NCc1ccccc1)OC[C@H]1O[C@@H](n2cnc3c(=O)[nH]c(N)nc32)[C@](C)(O)[C@@H]1O (stereo partly drawn) | > 100 µM | > 100 µM | > 100 µM | > 100 µM | – | – | –
1.7 µM | 5.3 µM | CCOC(=O)[C@H](C)NP(=O)(OC[C@H]1O[C@@H](n2cnc3c(N)nc(Cl)nc32)[C@](C)(O)[C@@H]1O)Oc1ccccc1 (stereo partly drawn) | > 100 µM | > 100 µM | > 100 µM | > 10 µM | – | – | –
4.1 µM | 9.2 µM | CCOC(=O)[C@H](C)NP(=O)(OC[C@H]1O[C@@H](n2cnc3c(OC)nc(ONC(=O)OCc4ccccc4)nc32)[C@](C)(O)[C@@H]1O)Oc1ccccc1 (stereo partly drawn) | > 100 µM | 24 µM | > 100 µM | > 33 µM | – | – | –
2.4 µM | 7.7 µM | CCOC(=O)[C@H](C)NP(=O)(OC[C@H]1O[C@@H](n2cnc3c(N=[N+]=[N-])nc(N)nc32)[C@](C)(O)[C@@H]1O)Oc1ccccc1 (stereo partly drawn) | > 100 µM | > 100 µM | > 100 µM | > 10 µM | – | – | –
0.3 µM | 5.5 µM | C[C@@]1(O)[C@H](O)[C@@H](CO)O[C@H]1n1cnc2c(NO)nc(N)nc21 | > 100 µM | > 100 µM | > 100 µM | > 10 µM | – | – | –
